Data: ChEMBL document CHEMBL1156759, “Identification and optimization of inhibitors of Trypanosomal cysteine proteases: cruzain, rhodesain, and TbCatB” (J Med Chem, 2010)
The source made the active and inactive calls. The rule behind the calls is not given here.

Assays:
[1] = target: Matrix metalloproteinase-14 (Homo sapiens, UniProt P50281); assay: Inhibition of human MMP14
Procedure, shortened: (§1)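 Profiling panel run externally as 10-dose, 3-fold serial dilutions of compound. Protease activity followed as a time course of fluorescence increase from a fluorescently labeled peptide substrate. The initial linear slope (signal/min) was analysed.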

Cathepsin K = target: T1, Cathepsin K (Homo sapiens, UniProt P43235); assay: Inhibition of human Cathepsin K/O2; procedure, shortened: as §1
T1 sequence (P43235 whole entry): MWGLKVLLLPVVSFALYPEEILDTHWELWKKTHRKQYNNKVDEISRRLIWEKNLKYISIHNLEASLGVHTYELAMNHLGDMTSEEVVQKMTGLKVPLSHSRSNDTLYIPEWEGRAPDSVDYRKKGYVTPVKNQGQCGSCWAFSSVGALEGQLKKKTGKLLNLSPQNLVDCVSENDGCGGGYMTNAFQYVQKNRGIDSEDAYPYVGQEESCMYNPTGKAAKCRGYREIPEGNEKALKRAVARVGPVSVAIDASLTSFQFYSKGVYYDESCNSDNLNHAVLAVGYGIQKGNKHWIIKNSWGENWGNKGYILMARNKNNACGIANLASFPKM

Cathepsin S = Cathepsin S (Homo sapiens, UniProt P25774); assay: Inhibition of human Cathepsin S; procedure, shortened: as §1
Sequence of Cathepsin S (P25774 whole entry): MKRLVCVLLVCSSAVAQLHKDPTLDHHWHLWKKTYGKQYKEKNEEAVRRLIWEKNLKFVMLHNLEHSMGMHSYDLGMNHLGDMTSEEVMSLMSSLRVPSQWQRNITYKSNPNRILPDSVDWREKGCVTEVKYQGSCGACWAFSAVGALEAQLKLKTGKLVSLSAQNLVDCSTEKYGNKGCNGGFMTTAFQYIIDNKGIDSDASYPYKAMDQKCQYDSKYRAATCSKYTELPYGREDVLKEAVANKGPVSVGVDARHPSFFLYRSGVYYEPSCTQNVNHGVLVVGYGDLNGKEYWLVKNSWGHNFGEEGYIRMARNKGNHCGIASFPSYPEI

Cathepsin L2 = target: T2, Cathepsin L2 (Homo sapiens, UniProt O60911); assay: Inhibition of human Cathepsin V; procedure, shortened: as §1
T2 sequence (O60911 whole entry): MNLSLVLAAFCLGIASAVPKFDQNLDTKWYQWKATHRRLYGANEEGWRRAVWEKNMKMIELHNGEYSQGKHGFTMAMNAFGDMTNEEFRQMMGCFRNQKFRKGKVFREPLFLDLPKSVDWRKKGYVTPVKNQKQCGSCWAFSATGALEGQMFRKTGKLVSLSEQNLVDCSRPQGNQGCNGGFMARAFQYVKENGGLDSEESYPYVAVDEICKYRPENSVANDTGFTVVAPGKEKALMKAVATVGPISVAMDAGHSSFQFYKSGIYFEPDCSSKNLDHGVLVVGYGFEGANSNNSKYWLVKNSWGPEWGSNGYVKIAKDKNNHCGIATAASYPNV

[2] = Inhibition of recombinant Trypanosoma brucei rhodesain after 5 mins by spectrofluorimetric analysis
Procedure, shortened: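 Recombinant rhodesain, 4 nM, preincubated 5 min at room temperature with compound (DMSO) in 100 mM sodium acetate pH 5.5, 5 mM DTT, 0.001% Triton X-100. Reaction started with 10 μM Z-Phe-Arg-AMC; rate of AMC fluorescence increase read at ex 355/em 460 nm. IC50 from curve fitting; DMSO-only wells as positive control.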

Cruzipain [3] = target: T3, Cruzipain (Trypanosoma cruzi, UniProt P25779); assay: Inhibition of Trypanosoma cruzi cruzain after 15 mins; details: read-out: IC50
T3 sequence (P25779 whole entry): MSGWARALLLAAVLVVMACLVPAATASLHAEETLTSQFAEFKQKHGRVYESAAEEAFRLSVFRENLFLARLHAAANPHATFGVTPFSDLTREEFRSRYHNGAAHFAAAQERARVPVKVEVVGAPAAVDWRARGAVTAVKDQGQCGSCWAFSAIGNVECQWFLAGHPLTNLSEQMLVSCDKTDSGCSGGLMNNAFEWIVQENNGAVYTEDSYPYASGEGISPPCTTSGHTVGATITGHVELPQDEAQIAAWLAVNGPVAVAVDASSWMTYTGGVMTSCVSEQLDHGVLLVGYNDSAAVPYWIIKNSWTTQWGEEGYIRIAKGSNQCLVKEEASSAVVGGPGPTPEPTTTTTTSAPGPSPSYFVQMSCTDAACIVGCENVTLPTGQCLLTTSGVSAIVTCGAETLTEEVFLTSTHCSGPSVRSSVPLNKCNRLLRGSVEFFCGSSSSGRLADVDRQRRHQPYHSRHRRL
Procedure, shortened: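 Cruzain at 1.5 nM final in 100 mM acetate pH 5.5, 5 mM DTT, 0.01% Triton X-100; compounds as serial 2-fold dilutions pin-transferred in DMSO. 15 min room-temperature preincubation, then Z-FR-AMC 2 μM final. Kinetic fluorescence read at ex 340/em 450 nm. Percent inhibition from the first 60 s signal change versus no-enzyme and uninhibited controls (48 wells each).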

Kallikrein-4 = Kallikrein-4 (Homo sapiens, UniProt Q9Y5K2); assay: Inhibition of human Kallikrein 4; procedure, shortened: as §1
Sequence of Kallikrein-4 (Q9Y5K2 whole entry): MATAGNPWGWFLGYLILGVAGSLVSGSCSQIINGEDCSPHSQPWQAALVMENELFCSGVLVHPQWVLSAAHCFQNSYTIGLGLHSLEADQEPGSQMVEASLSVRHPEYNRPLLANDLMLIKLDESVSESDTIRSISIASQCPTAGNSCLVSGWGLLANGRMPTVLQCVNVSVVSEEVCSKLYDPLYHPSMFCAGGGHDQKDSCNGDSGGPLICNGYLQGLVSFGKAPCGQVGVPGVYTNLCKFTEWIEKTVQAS

Papain = target: T4, Papain (Carica papaya, UniProt P00784); assay: Inhibition of papaya papain; procedure, shortened: as §1
T4 sequence (P00784 whole entry): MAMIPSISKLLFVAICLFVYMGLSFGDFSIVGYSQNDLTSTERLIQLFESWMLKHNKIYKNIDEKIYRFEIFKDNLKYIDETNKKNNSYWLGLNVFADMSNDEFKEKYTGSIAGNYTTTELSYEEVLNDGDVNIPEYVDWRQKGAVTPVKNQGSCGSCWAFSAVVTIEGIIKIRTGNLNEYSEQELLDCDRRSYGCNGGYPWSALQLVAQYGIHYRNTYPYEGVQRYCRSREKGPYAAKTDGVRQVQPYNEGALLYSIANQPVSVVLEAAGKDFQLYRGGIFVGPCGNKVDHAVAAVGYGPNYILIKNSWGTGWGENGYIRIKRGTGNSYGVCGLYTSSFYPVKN

[4] = Inhibition of human Proteinase A; procedure, shortened: as §1
[5] = target: Disintegrin and metalloproteinase domain-containing protein 17 (Homo sapiens, UniProt P78536); assay: Inhibition of human TACE; procedure, shortened: as §1
Sequence of Disintegrin and metalloproteinase domain-containing protein 17 (P78536 whole entry, the tested form may be a part): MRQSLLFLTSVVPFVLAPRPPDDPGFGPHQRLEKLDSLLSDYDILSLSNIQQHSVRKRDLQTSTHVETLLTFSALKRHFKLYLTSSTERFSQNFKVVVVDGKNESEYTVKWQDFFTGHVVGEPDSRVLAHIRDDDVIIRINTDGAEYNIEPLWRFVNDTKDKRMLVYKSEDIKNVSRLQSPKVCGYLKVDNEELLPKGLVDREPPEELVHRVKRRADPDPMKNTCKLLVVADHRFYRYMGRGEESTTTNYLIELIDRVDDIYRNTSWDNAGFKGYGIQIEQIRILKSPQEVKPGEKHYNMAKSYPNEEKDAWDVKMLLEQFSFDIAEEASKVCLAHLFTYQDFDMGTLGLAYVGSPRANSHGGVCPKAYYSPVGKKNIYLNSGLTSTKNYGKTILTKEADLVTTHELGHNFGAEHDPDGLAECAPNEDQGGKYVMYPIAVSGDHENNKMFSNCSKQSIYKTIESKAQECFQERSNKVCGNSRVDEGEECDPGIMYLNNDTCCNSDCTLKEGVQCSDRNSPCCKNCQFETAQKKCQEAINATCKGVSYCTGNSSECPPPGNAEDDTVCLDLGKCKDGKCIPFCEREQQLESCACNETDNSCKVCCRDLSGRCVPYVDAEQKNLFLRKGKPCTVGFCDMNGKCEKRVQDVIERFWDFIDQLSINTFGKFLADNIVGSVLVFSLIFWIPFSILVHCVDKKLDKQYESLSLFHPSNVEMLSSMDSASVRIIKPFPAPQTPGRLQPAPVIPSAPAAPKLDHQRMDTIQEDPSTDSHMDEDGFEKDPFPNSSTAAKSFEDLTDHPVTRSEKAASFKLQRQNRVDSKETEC

Canis familiaris = species on record: Canis familiaris; assay: Toxicity in dog; format: organism-based, Canis lupus familiaris; details: in vivo
Cathepsin Z = Cathepsin Z (Homo sapiens, UniProt Q9UBR2); assay: Inhibition of human Cathepsin X/Z; procedure, shortened: as §1
Sequence of Cathepsin Z (Q9UBR2 whole entry): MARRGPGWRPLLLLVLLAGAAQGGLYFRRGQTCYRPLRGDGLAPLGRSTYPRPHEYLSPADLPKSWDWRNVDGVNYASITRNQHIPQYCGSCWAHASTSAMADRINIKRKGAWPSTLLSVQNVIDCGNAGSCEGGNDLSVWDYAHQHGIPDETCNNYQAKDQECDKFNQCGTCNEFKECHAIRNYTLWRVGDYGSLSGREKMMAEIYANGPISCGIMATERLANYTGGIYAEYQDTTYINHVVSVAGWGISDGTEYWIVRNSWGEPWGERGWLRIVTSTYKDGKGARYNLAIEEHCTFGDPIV

Cathepsin B = Cathepsin B (Homo sapiens, UniProt P07858); assay: Inhibition of human Cathepsin B; procedure, shortened: as §1
[6] = Inhibition of recombinant Trypanosoma brucei cathepsin B after 5 mins by spectrofluorimetric analysis
Procedure, shortened: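 Recombinant TbCatB at 258 nM in 100 mM sodium acetate pH 5.5, 5 mM DTT, 0.001% Triton X-100, preincubated with compound in DMSO for 5 min at room temperature. Z-Phe-Arg-AMC 10 μM added to start. Rate of fluorescence rise read at ex 355/em 460 nm; DMSO control wells; IC50 from curve fitting.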

Mus musculus = species on record: Mus musculus; assay: Toxicity in mouse; format: organism-based; details: in vivo
Proteinase K = Proteinase K (Engyodontium album, UniProt P06873); assay: Inhibition of human Proteinase K; design: species or system Parengyodontium album; procedure, shortened: as §1
Sequence of Proteinase K (P06873 whole entry): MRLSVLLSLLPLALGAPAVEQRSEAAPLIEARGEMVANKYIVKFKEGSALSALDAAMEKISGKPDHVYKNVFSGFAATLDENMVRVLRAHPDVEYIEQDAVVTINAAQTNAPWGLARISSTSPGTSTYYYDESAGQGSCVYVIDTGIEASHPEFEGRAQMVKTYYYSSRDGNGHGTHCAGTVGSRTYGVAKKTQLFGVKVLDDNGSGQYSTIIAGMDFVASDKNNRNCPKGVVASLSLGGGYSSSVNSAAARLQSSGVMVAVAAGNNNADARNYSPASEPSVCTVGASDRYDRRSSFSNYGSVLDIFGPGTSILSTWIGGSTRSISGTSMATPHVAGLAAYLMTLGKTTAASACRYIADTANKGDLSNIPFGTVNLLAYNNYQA

Procathepsin L = Procathepsin L (Homo sapiens, UniProt P07711); assay: Inhibition of human Cathepsin L; procedure, shortened: as §1
Sequence of Procathepsin L (P07711 whole entry): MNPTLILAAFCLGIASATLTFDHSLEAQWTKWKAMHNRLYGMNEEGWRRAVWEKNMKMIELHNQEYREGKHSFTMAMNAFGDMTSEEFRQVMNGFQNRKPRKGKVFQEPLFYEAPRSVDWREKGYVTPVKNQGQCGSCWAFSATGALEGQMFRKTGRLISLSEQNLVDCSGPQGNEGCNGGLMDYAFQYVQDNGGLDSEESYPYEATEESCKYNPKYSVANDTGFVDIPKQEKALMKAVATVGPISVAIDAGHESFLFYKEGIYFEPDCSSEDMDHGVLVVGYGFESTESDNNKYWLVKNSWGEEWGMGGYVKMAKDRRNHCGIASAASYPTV

Beta-secretase 1 = Beta-secretase 1 (Homo sapiens, UniProt P56817); assay: Inhibition of human BACE1; procedure, shortened: as §1
Sequence of Beta-secretase 1 (P56817 whole entry): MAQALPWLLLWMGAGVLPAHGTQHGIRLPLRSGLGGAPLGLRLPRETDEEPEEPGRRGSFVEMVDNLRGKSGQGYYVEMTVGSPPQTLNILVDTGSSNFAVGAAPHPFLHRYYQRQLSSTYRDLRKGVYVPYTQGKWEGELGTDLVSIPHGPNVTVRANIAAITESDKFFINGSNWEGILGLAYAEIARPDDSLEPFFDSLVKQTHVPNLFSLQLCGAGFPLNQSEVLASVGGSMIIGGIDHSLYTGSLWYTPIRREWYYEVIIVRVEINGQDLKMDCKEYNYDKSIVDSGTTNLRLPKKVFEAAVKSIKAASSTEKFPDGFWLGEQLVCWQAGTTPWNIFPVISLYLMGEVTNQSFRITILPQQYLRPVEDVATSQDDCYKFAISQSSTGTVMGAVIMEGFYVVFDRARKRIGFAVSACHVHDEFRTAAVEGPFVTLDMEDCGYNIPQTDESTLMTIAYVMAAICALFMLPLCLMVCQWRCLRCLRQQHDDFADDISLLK

Pro-cathepsin H = target: T5, Pro-cathepsin H (Homo sapiens, UniProt P09668); assay: Inhibition of human Cathepsin H; procedure, shortened: as §1
T5 sequence (P09668 whole entry): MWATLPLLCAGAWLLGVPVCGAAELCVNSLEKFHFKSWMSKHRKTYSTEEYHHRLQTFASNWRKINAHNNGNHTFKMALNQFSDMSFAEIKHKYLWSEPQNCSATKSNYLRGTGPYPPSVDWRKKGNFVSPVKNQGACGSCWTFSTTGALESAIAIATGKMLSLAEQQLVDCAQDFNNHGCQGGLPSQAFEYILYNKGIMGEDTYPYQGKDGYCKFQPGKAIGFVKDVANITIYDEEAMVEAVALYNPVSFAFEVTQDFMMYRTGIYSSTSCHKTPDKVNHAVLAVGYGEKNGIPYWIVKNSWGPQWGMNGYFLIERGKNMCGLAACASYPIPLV

Dipeptidyl peptidase 1 = Dipeptidyl peptidase 1 (Homo sapiens, UniProt P53634); assay: Inhibition of human Cathepsin C; procedure, shortened: as §1
Sequence of Dipeptidyl peptidase 1 (P53634 25-134 limits assumed): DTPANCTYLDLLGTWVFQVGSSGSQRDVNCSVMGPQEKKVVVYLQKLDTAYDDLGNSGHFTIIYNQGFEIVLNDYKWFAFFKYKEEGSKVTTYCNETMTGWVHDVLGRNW
Sequence of Dipeptidyl peptidase 1 (P53634 231-394 limits assumed): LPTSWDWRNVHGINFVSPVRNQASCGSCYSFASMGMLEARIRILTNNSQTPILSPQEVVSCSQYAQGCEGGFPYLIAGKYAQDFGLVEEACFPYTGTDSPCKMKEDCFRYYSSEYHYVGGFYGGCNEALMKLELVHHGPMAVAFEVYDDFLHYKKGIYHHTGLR
Sequence of Dipeptidyl peptidase 1 (P53634 395-463 limits assumed): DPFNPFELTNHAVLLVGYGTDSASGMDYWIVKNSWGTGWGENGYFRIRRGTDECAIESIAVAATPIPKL

Rattus norvegicus = species on record: Rattus norvegicus; assay: Toxicity in rat; format: organism-based; details: in vivo
Cruzipain [7] = target: T3, Cruzipain; assay: Inhibition of recombinant Trypanosoma cruzi cruzain after 5 mins by spectrofluorimetric analysis
Procedure, shortened: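 Recombinant cruzain at 4 nM (activated procruzain, anion-exchange purified) in 100 mM sodium acetate pH 5.5, 5 mM DTT, 0.001% Triton X-100. Preincubated 5 min at room temperature with compound in DMSO, then Z-Phe-Arg-AMC 10 μM. Fluorescence rate read at ex 355/em 460 nm; DMSO controls; IC50 by curve fitting.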

Trypanosoma cruzi = assay: Antitrypanosomal activity against Trypanosoma cruzi Y trypomastigotes infected in mouse J774 cells at 10 uM after 27 days medium replaced every 48 hrs; format: functional, organism-based
Procedure, shortened: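 Irradiated (1000 rad) J774 macrophages plated overnight, infected 2 h with Y strain trypomastigotes, parasites removed, then cultured in RPMI-1640 with compound (n = 3); untreated infected and 10 μM K777 controls per experiment. Medium replaced every 48 h over 27 days; daily phase-contrast microscopy (400×) for free trypomastigotes and host toxicity; cultures kept 14 further days to confirm cure.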

Caspase-4 = Caspase-4 (Homo sapiens, UniProt P49662); assay: Inhibition of human Caspase 4; procedure, shortened: as §1
Sequence of Caspase-4 (P49662 81-270 limits assumed): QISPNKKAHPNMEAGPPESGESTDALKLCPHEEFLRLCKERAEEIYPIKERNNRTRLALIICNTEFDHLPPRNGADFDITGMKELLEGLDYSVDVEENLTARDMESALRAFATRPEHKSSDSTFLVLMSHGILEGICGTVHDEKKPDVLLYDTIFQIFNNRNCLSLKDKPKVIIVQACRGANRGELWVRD
Sequence of Caspase-4 (P49662 290-377 limits assumed): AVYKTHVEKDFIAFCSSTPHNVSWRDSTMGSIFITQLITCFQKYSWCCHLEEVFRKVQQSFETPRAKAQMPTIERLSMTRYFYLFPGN

Neutrophil elastase = Neutrophil elastase (Homo sapiens, UniProt P08246); assay: Inhibition of human Elastase; procedure, shortened: as §1
Sequence of Neutrophil elastase (P08246 whole entry): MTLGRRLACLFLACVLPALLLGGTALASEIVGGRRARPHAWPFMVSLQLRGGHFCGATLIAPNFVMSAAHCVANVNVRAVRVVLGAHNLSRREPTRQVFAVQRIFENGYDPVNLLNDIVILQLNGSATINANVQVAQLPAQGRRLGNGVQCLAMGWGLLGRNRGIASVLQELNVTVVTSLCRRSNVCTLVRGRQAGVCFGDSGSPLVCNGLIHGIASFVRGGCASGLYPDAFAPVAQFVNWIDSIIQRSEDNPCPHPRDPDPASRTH

[8] = Inhibition of human Chymotrypsin; procedure, shortened: as §1
Cathepsin G = Cathepsin G (Homo sapiens, UniProt P08311); assay: Inhibition of human Cathepsin G; procedure, shortened: as §1
Sequence of Cathepsin G (P08311 whole entry): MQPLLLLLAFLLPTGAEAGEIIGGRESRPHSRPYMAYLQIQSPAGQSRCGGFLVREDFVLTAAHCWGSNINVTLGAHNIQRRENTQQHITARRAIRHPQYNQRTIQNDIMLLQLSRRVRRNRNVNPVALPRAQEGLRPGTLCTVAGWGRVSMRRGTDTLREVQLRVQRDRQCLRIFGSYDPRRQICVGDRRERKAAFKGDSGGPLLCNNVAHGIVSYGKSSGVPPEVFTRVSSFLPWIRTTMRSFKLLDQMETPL

Cruzipain [9] = target: T3, Cruzipain; assay: Competitive inhibition of recombinant Trypanosoma cruzi cruzain by Lineweaver-Burke plot analysis
Caspase-1 = Caspase-1 (Homo sapiens, UniProt P29466); assay: Inhibition of human Caspase 1; procedure, shortened: as §1
Sequence of Caspase-1 (P29466 120-297 limits assumed): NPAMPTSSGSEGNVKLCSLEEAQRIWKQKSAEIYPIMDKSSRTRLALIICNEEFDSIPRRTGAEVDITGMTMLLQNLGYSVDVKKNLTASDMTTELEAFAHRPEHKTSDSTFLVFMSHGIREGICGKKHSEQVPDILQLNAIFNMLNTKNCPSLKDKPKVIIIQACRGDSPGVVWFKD
Sequence of Caspase-1 (P29466 317-404 limits assumed): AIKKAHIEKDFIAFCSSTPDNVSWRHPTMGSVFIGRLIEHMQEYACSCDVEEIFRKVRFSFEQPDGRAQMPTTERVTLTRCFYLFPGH

[10] = Inhibition of human CCC1s; procedure, shortened: as §1

CCn1cnc2c(Nc3cc(F)cc(F)c3)nc(C#N)nc21
IC50 [1]: 72400 nM | IC50 (Cathepsin K): 23.4 nM | IC50 (Cathepsin S): 15.8 nM | IC50 (Cathepsin L2): 240 nM | IC50 [2]: < 6 nM | IC50 (Cruzipain [3]): 10 nM | IC50 (Kallikrein-4): 14500 nM | IC50 (Papain): 44.7 nM | pIC50 [4]: 4.19 | IC50 [5]: 74100 nM | Activity (Canis familiaris): Non-toxic | IC50 (Cathepsin Z): 933 nM | IC50 (Cathepsin B): 10700 nM | IC50 [6]: 6000 nM | Activity (Mus musculus): Non-toxic | IC50 (Proteinase K): 74100 nM | IC50 (Procathepsin L): 117 nM | IC50 (Beta-secretase 1): 63100 nM | IC50 (Pro-cathepsin H): 126 nM | IC50 (Dipeptidyl peptidase 1): 34.7 nM | Activity (Rattus norvegicus): Non-toxic | IC50 (Cruzipain [7]): 0.2 nM | Activity (Trypanosoma cruzi): inactive | IC50 (Caspase-4): 33100 nM

N#Cc1nc(Nc2cc(F)cc(F)c2)c2ncn(CC(F)F)c2n1
IC50 (Neutrophil elastase): 85100 nM | IC50 (Cruzipain [3]): 13 nM | pIC50 [8]: 4.19 | IC50 (Cathepsin G): 148000 nM | IC50 (Procathepsin L): 7940 nM

N#Cc1nc(N)nc(N(c2ccccc2)c2ccccc2)n1
IC50 [2]: > 10000 nM | IC50 [6]: > 1000 nM | Ki (Cruzipain [9]): 180 nM | IC50 (Cruzipain [7]): 70 nM

CCNc1nc(C#N)nc2c1ncn2-c1cc(F)cc(F)c1
IC50 [1]: 135000 nM | IC50 (Cathepsin K): 50.1 nM | IC50 (Cathepsin S): 105 nM | IC50 (Cathepsin L2): 70800 nM | IC50 (Cruzipain [3]): 251 nM | IC50 (Caspase-1): 70800 nM | IC50 (Kallikrein-4): 178000 nM | IC50 (Papain): 33.1 nM | Activity (Canis familiaris): Non-toxic | IC50 (Cathepsin Z): 316 nM | Activity (Mus musculus): Non-toxic | pIC50 [10]: 4.3 | IC50 (Procathepsin L): 562 nM | IC50 (Pro-cathepsin H): 646 nM | IC50 (Dipeptidyl peptidase 1): 589 nM | Activity (Rattus norvegicus): Non-toxic
